Experimental data published in ChEMBL document CHEMBL1148054, “Chemical and bioactive constituents from Zanthoxylum simulans” (J Nat Prod, 1994).

Legend:
[1] = Antiplatelet activity against rabbit platelet assessed as inhibition of collagen-induced platelet aggregation at 100 ug/ml; type: functional; details: Oryctolagus cuniculus
HL-60 [2] = experiment: Induction of terminal cell differentiation in human HL60 cells assessed as cell viability at 3.8 uM by trypan blue exclusion method; type: functional; details: read-out: Activity
Outline: (§1)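 HL-60 cells preincubated 18 h at 1.2×10^5 cells/ml, then exposed 4 days to samples in DMSO (final 0.1%). Viability by trypan blue exclusion: viable/(viable+dead)×100. Cell counts also taken after 4 days.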

HT-1080 = experiment: Cytotoxicity against human HT1080 cells; type: functional; details: read-out: ED50 (the source's name)
Outline: (§2)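 Cultured human cancer lines and murine P-388 cells. Complete dose-response data from at least five concentrations of test substance, each tested in duplicate.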

HL-60 [3] = experiment: Induction of terminal cell differentiation in human HL60 cells assessed as inhibition of [3H]thymidine incorporation at 3.8 uM after 4 days; type: functional; parameters: scale not given: the % may be the effect or the level left
Outline: (§3)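 HL-60 cells were kept in RPMI 1640 with 5% heat-inactivated calf serum and penicillin/streptomycin at 37° under 5% CO2. Log-phase cells were diluted to 1.2×10^5 cells/ml and preincubated 18 h. Samples were added in DMSO (final 0.1%; vehicle controls matched) for 4 days. Aliquots then got 0.5 μCi/ml [3H]thymidine for 16 h more, were harvested and scintillation-counted. % incorporation per 10^6 cells = sample DPM / DMSO-control DPM.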

HL-60 [4] = experiment: Induction of terminal cell differentiation in human HL60 cells assessed as cell viability at 7.7 uM by trypan blue exclusion method; type: functional; details: read-out: Activity; outline: as §1
HL-60 [5] = experiment: Induction of terminal cell differentiation in human HL60 cells assessed as naphthol AS-D chloroacetate esterase activity at 7.7 uM after 4 days; type: functional
Outline: (§4)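 HL-60 cells were grown in RPMI 1640 with 5% heat-inactivated calf serum at 37°, 5% CO2. They were diluted to 1.2×10^5 cells/ml, preincubated 18 h, then exposed 4 days to DMSO-dissolved samples (final DMSO 0.1%, matched vehicle controls). Specific esterase (naphthol AS-D chloroacetate) was scored cytochemically with a commercial kit as the percentage of differentiated cells.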

LNCaP = experiment: Cytotoxicity against human LNCAP cells; type: functional; details: read-out: ED50; outline: as §2
HL-60 [6] = experiment: Induction of terminal cell differentiation in human HL60 cells assessed as cell viability at 15.4 uM by trypan blue exclusion method; type: functional; details: read-out: Activity; outline: as §1
SK-MEL = experiment: Cytotoxicity against human SK-MEL cells; type: functional; details: read-out: ED50 (the source's name); outline: as §2
Col2 = experiment: Cytotoxicity against human Col2 cells; type: functional; details: read-out: ED50 (the source's name); outline: as §2
HL-60 [7] = experiment: Induction of terminal cell differentiation in human HL60 cells assessed as naphthol AS-D chloroacetate esterase activity at 30.7 uM after 4 days; type: functional; outline: as §4
HL-60 [8] = experiment: Induction of terminal cell differentiation in human HL60 cells assessed as naphthol AS-D chloroacetate esterase activity at 61.5 uM after 4 days; type: functional; outline: as §4
HL-60 [9] = experiment: Induction of terminal cell differentiation in human HL60 cells assessed as naphthol AS-D chloroacetate esterase activity at 3.8 uM after 4 days; type: functional; outline: as §4
Lu1 = experiment: Cytotoxicity against human Lu1 cells; type: functional; details: read-out: ED50 (the source's name); outline: as §2
HL-60 [10] = experiment: Induction of cell differentiation in human HL60 cells assessed as alpha naphthyl esterase activity at 30.7 uM after 4 days; type: functional
Outline: (§5)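 HL-60 cells in RPMI 1640 with 5% heat-inactivated calf serum at 37° under 5% CO2. Log-phase cells diluted to 1.2×10^5 cells/ml and preincubated 18 h, then samples added in DMSO (final 0.1%, DMSO controls). Cells scored after 4 days.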

[11] = Cytotoxicity against human multidrug-resistant KBV1 cells in absence of vinblastine; type: functional; details: KB-V1, read-out: ED50 (the source's name); outline: as §2
HL-60 [12] = experiment: Induction of terminal cell differentiation in human HL60 cells assessed as inhibition of [3H]thymidine incorporation at 7.7 uM after 4 days; type: functional; parameters: scale not given: the % may be the effect or the level left; outline: as §3
HL-60 [13] = experiment: Induction of terminal cell differentiation in human HL60 cells at 15.4 uM after 4 days by NBT reduction assay; type: functional
Outline: (§6)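 Log-phase HL-60 cells (RPMI 1640, 5% heat-inactivated calf serum, 37°, 5% CO2) were diluted to 1.2×10^5 cells/ml, preincubated 18 h, then treated 4 days with samples in DMSO (final 0.1%; DMSO controls). 10^6 cells were mixed 1:1 with fresh PBS holding 2 mg/ml NBT and 5 μg/ml TPA, 1 h at 37°. Formazan-positive cells were counted microscopically as % NBT-positive.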

P388 = experiment: Cytotoxicity against mouse P388 cells; type: functional; details: read-out: ED50 (the source's name); outline: as §2
HL-60 [14] = experiment: Induction of cell differentiation in human HL60 cells assessed as alpha naphthyl esterase activity at 7.7 uM after 4 days; type: functional; outline: as §5
[15] = Cytotoxicity against human BC1 cells; type: functional; details: read-out: ED50 (the source's name); outline: as §2
HL-60 [16] = experiment: Induction of terminal cell differentiation in human HL60 cells assessed as inhibition of [3H]thymidine incorporation at 30.7 uM after 4 days; type: functional; parameters: scale not given: the % may be the effect or the level left; outline: as §3
[17] = Antiplatelet activity against rabbit platelet assessed as inhibition of arachidonic acid-induced platelet aggregation at 100 ug/ml; type: functional; details: Oryctolagus cuniculus
HL-60 [18] = experiment: Induction of terminal cell differentiation in human HL60 cells at 61.5 uM after 4 days by NBT reduction assay; type: functional; outline: as §6
A-431 = experiment: Cytotoxicity against human A431 cells; type: functional; details: read-out: ED50 (the source's name); outline: as §2
KB = experiment: Cytotoxicity against human KB cells; type: functional; details: read-out: ED50 (the source's name); outline: as §2
HL-60 [19] = experiment: Induction of terminal cell differentiation in human HL60 cells assessed as inhibition of [3H]thymidine incorporation at 61.5 uM after 4 days; type: functional; parameters: scale not given: the % may be the effect or the level left; outline: as §3
[20] = Antiplatelet activity against rabbit platelet assessed as inhibition of platelet activating factor-induced platelet aggregation at 100 ug/ml; type: functional; details: Oryctolagus cuniculus
HL-60 [21] = experiment: Induction of cell differentiation in human HL60 cells assessed as alpha naphthyl esterase activity at 61.5 uM after 4 days; type: functional; outline: as §5
HL-60 [22] = experiment: Induction of cell differentiation in human HL60 cells assessed as alpha naphthyl esterase activity at 15.4 uM after 4 days; type: functional; outline: as §5
HL-60 [23] = experiment: Induction of terminal cell differentiation in human HL60 cells assessed as cell viability at 30.7 uM by trypan blue exclusion method; type: functional; details: read-out: Activity; outline: as §1
HL-60 [24] = experiment: Induction of terminal cell differentiation in human HL60 cells assessed as inhibition of [3H]thymidine incorporation at 15.4 uM after 4 days; type: functional; parameters: scale not given: the % may be the effect or the level left; outline: as §3
[25] = Cytotoxicity against human multidrug-resistant KBV1 cells in presence of vinblastine; type: functional; details: KB-V1, read-out: ED50 (the source's name); outline: as §2
HL-60 [26] = experiment: Induction of terminal cell differentiation in human HL60 cells at 30.7 uM after 4 days by NBT reduction assay; type: functional; outline: as §6
HL-60 [27] = experiment: Induction of terminal cell differentiation in human HL60 cells assessed as cell viability at 61.5 uM by trypan blue exclusion method; type: functional; details: read-out: Activity; outline: as §1
HL-60 [28] = experiment: Induction of cell differentiation in human HL60 cells assessed as alpha naphthyl esterase activity at 3.8 uM after 4 days; type: functional; outline: as §5
[29] = Cytotoxicity against human U373 cells; type: functional, U-373MG ATCC; details: U373 MG, read-out: ED50; outline: as §2
HL-60 [30] = experiment: Induction of terminal cell differentiation in human HL60 cells assessed as naphthol AS-D chloroacetate esterase activity at 15.4 uM after 4 days; type: functional; outline: as §4
HL-60 [31] = experiment: Induction of terminal cell differentiation in human HL60 cells at 7.7 uM after 4 days by NBT reduction assay; type: functional; outline: as §6
ZR-75-1 = experiment: Cytotoxicity against human ZR-75-1 cells; type: functional; details: ZR-75-1, read-out: ED50; outline: as §2
HL-60 [32] = experiment: Induction of terminal cell differentiation in human HL60 cells at 3.8 uM after 4 days by NBT reduction assay; type: functional; outline: as §6

Q: Which results are given for CC(C)C(=O)CCC1(C)C=Cc2c(c3ccccc3n(C)c2=O)O1 (stereo unspecified)?
A: inhibition at 100 µg/mL [1]: 83.9%; viability at 3.8 µM (HL-60 [2]): 97%; EC50 (HT-1080): > 60 µM; Activity (HL-60 [3]): 0%; viability at 7.7 µM (HL-60 [4]): 98%; Activity (HL-60 [5]): 6.5%; EC50 (LNCaP): > 60 µM; viability at 15.4 µM (HL-60 [6]): 98%; EC50 (SK-MEL): 36.6 µM; EC50 (Col2): > 60 µM; Activity (HL-60 [7]): 9.4%; Activity (HL-60 [8]): 5%; Activity (HL-60 [9]): 5.5%; EC50 (Lu1): > 60 µM; Activity (HL-60 [10]): 12.22%; EC50 [11]: 24.3 µM; Activity (HL-60 [12]): 0%; Activity (HL-60 [13]): 8%; EC50 (P388): 9.8 µM; Activity (HL-60 [14]): 5%; EC50 [15]: > 60 µM; Activity (HL-60 [16]): 0%; inhibition at 100 µg/mL [17]: 100%; Activity (HL-60 [18]): 53.1%; EC50 (A-431): > 60 µM; EC50 (KB): 46.4 µM; Activity (HL-60 [19]): 31.6%; inhibition at 100 µg/mL [20]: 100%; Activity (HL-60 [21]): 48.9%; Activity (HL-60 [22]): 5.5%; viability at 30.7 µM (HL-60 [23]): 96%; Activity (HL-60 [24]): 0%; EC50 [25]: 4 µM; Activity (HL-60 [26]): 9.9%; viability at 61.5 µM (HL-60 [27]): 85%; Activity (HL-60 [28]): 5%; EC50 [29]: > 60 µM; Activity (HL-60 [30]): 8%; Activity (HL-60 [31]): 4.5%; EC50 (ZR-75-1): 11.1 µM; Activity (HL-60 [32]): 5.5%
